Results reported in ChEMBL document CHEMBL1142148, “Antibiotic susceptibility profile of bifidobacteria as affected by oxgall, acid, and hydrogen peroxide stress” (2007).
≈ marks a conversion by molar mass, not a printed value.

Key:
Bifidobacterium animalis [1] = test: Antimicrobial activity against Bifidobacterium animalis ATCC 27536; format: functional
In short: (§1)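 Broth microdilution in MRS plus 0.05% L-cysteine-HCl. Mid-log culture adjusted to OD650 0.1, giving about 2.5 × 10^4 to 5.0 × 10^4 CFU/well, then added to twofold serial dilutions of agent. Plates incubated anaerobically at 37°C for 18 h and read at OD650. MIC is the lowest concentration matching the uninoculated blank OD, taken as the median of four repeats.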

Bifidobacterium bifidum [2] = test: Antimicrobial activity against Bifidobacterium bifidum R0071; format: functional; in short: as §1
Bifidobacterium bifidum [3] = test: Antimicrobial activity against Bifidobacterium bifidum ATCC 15696; format: functional; in short: as §1
Bifidobacterium bifidum [4] = test: Antimicrobial activity against Bifidobacterium bifidum BB12; format: functional; in short: as §1
Bifidobacterium breve [5] = test: Antimicrobial activity against Bifidobacterium breve ATCC 15700; format: functional; in short: as §1
[6] = Antimicrobial activity against Bifidobacterium infantis ATCC 15697; format: functional, Bifidobacterium longum subsp. infantis; conditions: Bifidobacterium longum; in short: as §1
Bifidobacterium longum [7] = test: Antimicrobial activity against Bifidobacterium longum ATCC 15708; format: functional; in short: as §1
Bifidobacterium longum [8] = test: Antimicrobial activity against Bifidobacterium longum R0175; format: functional; in short: as §1
Bifidobacterium longum [9] = test: Antimicrobial activity against Bifidobacterium longum P/N 601377; format: functional; in short: as §1
[10] = tested on: Bifidobacterium pseudolongum; test: Antimicrobial activity against Bifidobacterium pseudolongum ATCC 25562; format: functional; in short: as §1
[11] = tested on: Bifidobacterium thermophilum; test: Antimicrobial activity against Bifidobacterium thermophilum ATCC 25866; format: functional; in short: as §1
Bifidobacterium breve [12] = test: Antimicrobial activity against Bifidobacterium breve R0070; format: functional; in short: as §1
Bifidobacterium animalis [13] = test: Antimicrobial activity against 60 min 1 M HCl-stressed Bifidobacterium animalis ATCC 27536 after 18 hrs; format: functional
In short: (§2)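 Mid-log MRS culture pelleted and resuspended in MRS broth brought to pH 2.0 with 1 M HCl, held anaerobically at 37°C for 60 min, then subcultured in MRS (pH 6.5) for 24 h anaerobically before MIC testing by broth microdilution (as for unstressed cells). Table footnote gives 18 h anaerobic regrowth after the stress. MIC is the median of four repetitions.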

Bifidobacterium bifidum [14] = test: Antimicrobial activity against 60 min 1 M HCl-stressed Bifidobacterium bifidum R0071 after 18 hrs; format: functional; in short: as §2
Bifidobacterium bifidum [15] = test: Antimicrobial activity against 60 min 1 M HCl-stressed Bifidobacterium bifidum BB12 after 18 hrs; format: functional; in short: as §2
Bifidobacterium breve [16] = test: Antimicrobial activity against 60 min 1 M HCl-stressed Bifidobacterium breve ATCC 15700 after 18 hrs; format: functional; in short: as §2
Bifidobacterium breve [17] = test: Antimicrobial activity against 60 min 1 M HCl-stressed Bifidobacterium breve R0070 after 18 hrs; format: functional; in short: as §2
[18] = Antimicrobial activity against 60 min 1 M HCl-stressed Bifidobacterium infantis ATCC 15697 after 18 hrs; format: functional, Bifidobacterium longum subsp. infantis; conditions: Bifidobacterium longum; in short: as §2
Bifidobacterium longum [19] = test: Antimicrobial activity against 60 min 1 M HCl-stressed Bifidobacterium longum ATCC 15707 after 18 hrs; format: functional; in short: as §2
Bifidobacterium longum [20] = test: Antimicrobial activity against 60 min 1 M HCl-stressed Bifidobacterium longum R0175 after 18 hrs; format: functional; in short: as §2
Bifidobacterium longum [21] = test: Antimicrobial activity against 60 min 1 M HCl-stressed Bifidobacterium longum P/N 601377 after 18 hrs; format: functional; in short: as §2
[22] = tested on: Bifidobacterium pseudolongum; test: Antimicrobial activity against 60 min 1 M HCl-stressed Bifidobacterium pseudolongum ATCC 25562 after 18 hrs; format: functional; in short: as §2
[23] = tested on: Bifidobacterium thermophilum; test: Antimicrobial activity against 60 min 1 M HCl-stressed Bifidobacterium thermophilum ATCC 25866 after 18 hrs; format: functional; in short: as §2
Bifidobacterium animalis [24] = test: Antimicrobial activity against 90 mins oxgall-stressed Bifidobacterium animalis ATCC 27536 after 18 hrs; format: functional
In short: (§3)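 Cells pelleted from mid-log MRS culture and resuspended in MRS (initial pH 6.5) with 0.3% (wt/vol) oxgall for 90 min anaerobically at 37°C. They were then regrown in MRS pH 6.5 for 24 h (footnote: 18 h) anaerobically and tested for MIC by the same broth microdilution assay. Median of four repetitions.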

Bifidobacterium bifidum [25] = test: Antimicrobial activity against 90 mins oxgall-stressed Bifidobacterium bifidum R0071 after 18 hrs; format: functional; in short: as §3
Bifidobacterium bifidum [26] = test: Antimicrobial activity against 90 mins oxgall-stressed Bifidobacterium bifidum ATCC 15696 after 18 hrs; format: functional; in short: as §3
Bifidobacterium bifidum [27] = test: Antimicrobial activity against 90 mins oxgall-stressed Bifidobacterium bifidum BB12 after 18 hrs; format: functional; in short: as §3
Bifidobacterium breve [28] = test: Antimicrobial activity against 90 mins oxgall-stressed Bifidobacterium breve ATCC 15700 after 18 hrs; format: functional; in short: as §3
Bifidobacterium breve [29] = test: Antimicrobial activity against 90 mins oxgall-stressed Bifidobacterium breve R0070 after 18 hrs; format: functional; in short: as §3
[30] = Antimicrobial activity against 90 mins oxgall-stressed Bifidobacterium infantis ATCC 15697 after 18 hrs; format: functional, Bifidobacterium longum subsp. infantis; conditions: Bifidobacterium longum; in short: as §3
Bifidobacterium longum [31] = test: Antimicrobial activity against 90 mins oxgall-stressed Bifidobacterium longum ATCC 15707 after 18 hrs; format: functional; in short: as §3
Bifidobacterium longum [32] = test: Antimicrobial activity against 90 mins oxgall-stressed Bifidobacterium longum ATCC 15708 after 18 hrs; format: functional; in short: as §3
Bifidobacterium longum [33] = test: Antimicrobial activity against Bifidobacterium longum ATCC 15707; format: functional; in short: as §1
Bifidobacterium longum [34] = test: Antimicrobial activity against 90 mins oxgall-stressed Bifidobacterium longum R0175 after 18 hrs; format: functional; in short: as §3
Bifidobacterium longum [35] = test: Antimicrobial activity against 90 mins oxgall-stressed Bifidobacterium longum P/N 601377 after 18 hrs; format: functional; in short: as §3
[36] = tested on: Bifidobacterium pseudolongum; test: Antimicrobial activity against 90 mins oxgall-stressed Bifidobacterium pseudolongum ATCC 25562 after 18 hrs; format: functional; in short: as §3
[37] = tested on: Bifidobacterium thermophilum; test: Antimicrobial activity against 90 mins oxgall-stressed Bifidobacterium thermophilum ATCC 25866 after 18 hrs; format: functional; in short: as §3
Bifidobacterium animalis [38] = test: Antimicrobial activity against 90 mins hydrogen peroxide-stressed Bifidobacterium animalis ATCC 27536 after 18 hrs; format: functional
In short: (§4)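 Stress applied for 90 min at 37°C under anaerobic conditions, using MRS (initial pH 6.5) containing H2O2 at each strain's own inhibitory concentration. The H2O2 level was set beforehand by microplate tolerance testing. Challenged cells were regrown in MRS for 24 h (footnote: 18 h) before MIC testing by broth microdilution. Median of four repetitions.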

Bifidobacterium bifidum [39] = test: Antimicrobial activity against 90 mins hydrogen peroxide-stressed Bifidobacterium bifidum R0071 after 18 hrs; format: functional; in short: as §4
Bifidobacterium bifidum [40] = test: Antimicrobial activity against 90 mins hydrogen peroxide-stressed Bifidobacterium bifidum BB12 after 18 hrs; format: functional; in short: as §4
Bifidobacterium breve [41] = test: Antimicrobial activity against 90 mins hydrogen peroxide-stressed Bifidobacterium breve ATCC 15700 after 18 hrs; format: functional; in short: as §4
Bifidobacterium breve [42] = test: Antimicrobial activity against 90 mins hydrogen peroxide-stressed Bifidobacterium breve R0070 after 18 hrs; format: functional; in short: as §4
Bifidobacterium longum [43] = test: Antimicrobial activity against 90 mins hydrogen peroxide-stressed Bifidobacterium longum ATCC 15707 after 18 hrs; format: functional; in short: as §4
Bifidobacterium longum [44] = test: Antimicrobial activity against 90 mins hydrogen peroxide-stressed Bifidobacterium longum ATCC 15708 after 18 hrs; format: functional; in short: as §4
Bifidobacterium longum [45] = test: Antimicrobial activity against 90 mins hydrogen peroxide-stressed Bifidobacterium longum R0175 after 18 hrs; format: functional; in short: as §4
Bifidobacterium longum [46] = test: Antimicrobial activity against 90 mins hydrogen peroxide-stressed Bifidobacterium longum P/N 601377 after 18 hrs; format: functional; in short: as §4
[47] = tested on: Bifidobacterium thermophilum; test: Antimicrobial activity against 90 mins hydrogen peroxide-stressed Bifidobacterium thermophilum ATCC 25866 after 18 hrs; format: functional; in short: as §4

MIC (Bifidobacterium animalis [1]): 15.6 µg/mL (≈ 44.6 µM)
MIC (Bifidobacterium bifidum [2]): 1.9 µg/mL (≈ 5.44 µM)
MIC (Bifidobacterium bifidum [3]): 0.98 µg/mL (≈ 2.8 µM)
MIC (Bifidobacterium bifidum [4]): 31.2 µg/mL (≈ 89.3 µM)
MIC (Bifidobacterium breve [5]): 3.9 µg/mL (≈ 11.2 µM)
MIC [6]: 7.8 µg/mL (≈ 22.3 µM)
MIC (Bifidobacterium longum [7]): 7.8 µg/mL (≈ 22.3 µM)
MIC (Bifidobacterium longum [8]): 7.8 µg/mL (≈ 22.3 µM)
MIC (Bifidobacterium longum [9]): 0.98 µg/mL (≈ 2.8 µM)
MIC [10]: 3.9 µg/mL (≈ 11.2 µM)
MIC [11]: 0.98 µg/mL (≈ 2.8 µM)
MIC (Bifidobacterium breve [12]): 15.6 µg/mL (≈ 44.6 µM)
MIC (Bifidobacterium animalis [13]): 0.98 µg/mL (≈ 2.8 µM)
MIC (Bifidobacterium bifidum [14]): 0.98 µg/mL (≈ 2.8 µM)
MIC (Bifidobacterium bifidum [15]): 0.98 µg/mL (≈ 2.8 µM)
MIC (Bifidobacterium breve [16]): 0.98 µg/mL (≈ 2.8 µM)
MIC (Bifidobacterium breve [17]): 3.9 µg/mL (≈ 11.2 µM)
MIC [18]: 0.98 µg/mL (≈ 2.8 µM)
MIC (Bifidobacterium longum [19]): 3.9 µg/mL (≈ 11.2 µM)
MIC (Bifidobacterium longum [20]): 0.98 µg/mL (≈ 2.8 µM)
MIC (Bifidobacterium longum [21]): 0.98 µg/mL (≈ 2.8 µM)
MIC [22]: 0.98 µg/mL (≈ 2.8 µM)
MIC [23]: 3.9 µg/mL (≈ 11.2 µM)
MIC (Bifidobacterium animalis [24]): 0.98 µg/mL (≈ 2.8 µM)
MIC (Bifidobacterium bifidum [25]): 0.98 µg/mL (≈ 2.8 µM)
MIC (Bifidobacterium bifidum [26]): 0.98 µg/mL (≈ 2.8 µM)
MIC (Bifidobacterium bifidum [27]): 0.98 µg/mL (≈ 2.8 µM)
MIC (Bifidobacterium breve [28]): 3.9 µg/mL (≈ 11.2 µM)
MIC (Bifidobacterium breve [29]): 0.98 µg/mL (≈ 2.8 µM)
MIC [30]: 0.98 µg/mL (≈ 2.8 µM)
MIC (Bifidobacterium longum [31]): 0.98 µg/mL (≈ 2.8 µM)
MIC (Bifidobacterium longum [32]): 0.98 µg/mL (≈ 2.8 µM)
MIC (Bifidobacterium longum [33]): 15.6 µg/mL (≈ 44.6 µM)
MIC (Bifidobacterium longum [34]): 0.98 µg/mL (≈ 2.8 µM)
MIC (Bifidobacterium longum [35]): 0.98 µg/mL (≈ 2.8 µM)
MIC [36]: 0.98 µg/mL (≈ 2.8 µM)
MIC [37]: 1.9 µg/mL (≈ 5.44 µM)
MIC (Bifidobacterium animalis [38]): 3.9 µg/mL (≈ 11.2 µM)
MIC (Bifidobacterium bifidum [39]): 0.98 µg/mL (≈ 2.8 µM)
MIC (Bifidobacterium bifidum [40]): 0.98 µg/mL (≈ 2.8 µM)
MIC (Bifidobacterium breve [41]): 3.9 µg/mL (≈ 11.2 µM)
MIC (Bifidobacterium breve [42]): 0.98 µg/mL (≈ 2.8 µM)
MIC (Bifidobacterium longum [43]): 0.98 µg/mL (≈ 2.8 µM)
MIC (Bifidobacterium longum [44]): 3.9 µg/mL (≈ 11.2 µM)
MIC (Bifidobacterium longum [45]): 1.9 µg/mL (≈ 5.44 µM)
MIC (Bifidobacterium longum [46]): 0.98 µg/mL (≈ 2.8 µM)
MIC [47]: 3.9 µg/mL (≈ 11.2 µM)
SMILES: CC1(C)S[C@@H]2[C@H](NC(=O)[C@H](N)c3ccccc3)C(=O)N2[C@H]1C(=O)O [AMPICILLIN]
